Test results reported in paper PMC12744601 (Infection and Drug Resistance, 2025).
Values after ≈ are worked out from the molar mass of the structure shown.

Test system: daptomycin-non-susceptible VRE strain (clinical DRE isolate)
Assay: Minimum inhibitory concentration
Type: cell-based, Enterococcus faecium
Procedure, shortened: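 Clinical daptomycin-non-susceptible VRE isolate from a bloodstream infection. Species identified by VITEK 2. […] Fosfomycin MIC by agar dilution and ceftaroline MIC by broth microdilution. Breakpoints per CLSI.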

| SMILES | MIC (Enterococcus, VRE) [µg/mL] | also measured |
| --- | --- | --- |
| CCO/N=C(\C(=O)N[C@@H]1C(=O)N2C(C(=O)[O-])=C(Sc3nc(-c4cc[n+](C)cc4)cs3)CS[C@H]12)c1nsc(N)n1 [Ceftaroline, ceftaroline] | > 8 |  |
| CCCCCCCCCC(=O)N[C@@H](Cc1c[nH]c2ccccc12)C(=O)N[C@H](CC(N)=O)C(=O)N[C@@H](CC(=O)O)C(=O)N[C@@H]1C(=O)NCC(=O)N[C@@H](CCCN)C(=O)N[C@@H](CC(=O)O)C(=O)N[C@H](C)C(=O)N[C@@H](CC(=O)O)C(=O)NCC(=O)N[C@H](CO)C(=O)N[C@@H]([C@H](C)CC(=O)O)C(=O)N[C@@H](CC(=O)c2ccccc2N)C(=O)O[C@@H]1C [Daptomycin, daptomycin] |  | MIC (broth microdilution, cation-adjusted Mueller-Hinton broth supplemented with 50 mg/mL calcium, clinical DRE isolate): 8 µg/mL (≈ 4.94 µM) |
| C[C@@H]1O[C@@H]1P(=O)(O)O [Fosfomycin, fosfomycin] | 128 (≈ 927 µM) |  |
| CN[C@H](CC(C)C)C(=O)N[C@H]1C(=O)N[C@@H](CC(N)=O)C(=O)N[C@H]2C(=O)N[C@H]3C(=O)N[C@H](C(=O)N[C@H](C(=O)O)c4cc(O)cc(O)c4-c4cc3ccc4O)[C@H](O)c3ccc(c(Cl)c3)Oc3cc2cc(c3O[C@@H]2O[C@H](CO)[C@@H](O)[C@H](O)[C@H]2O[C@H]2C[C@](C)(N)[C@H](O)[C@H](C)O2)Oc2ccc(cc2Cl)[C@H]1O [vancomycin] |  | MIC (Sensititre GPN3F system, clinical DRE isolate): > 128 µg/mL |
